Assay outcomes deposited in PubChem by Broad Institute.
dFosB act: activators of delta FosB homodimer, primary screen, biochemical, fluorescence polarization, TAMRA-CDK5 oligo, single point; Protein FosB (Mus musculus), P13346; purified delta FosB; percent of positive-control signal above neutral wells; activation, % at 25 µM; 0.99% of 340,000 active; AID 493131, 2011;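 active = mean activation above about 17%, with every replicate also reaching it, limit read from the data, passing the limit was not always enough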
Target sequence (P13346 whole entry, looked up): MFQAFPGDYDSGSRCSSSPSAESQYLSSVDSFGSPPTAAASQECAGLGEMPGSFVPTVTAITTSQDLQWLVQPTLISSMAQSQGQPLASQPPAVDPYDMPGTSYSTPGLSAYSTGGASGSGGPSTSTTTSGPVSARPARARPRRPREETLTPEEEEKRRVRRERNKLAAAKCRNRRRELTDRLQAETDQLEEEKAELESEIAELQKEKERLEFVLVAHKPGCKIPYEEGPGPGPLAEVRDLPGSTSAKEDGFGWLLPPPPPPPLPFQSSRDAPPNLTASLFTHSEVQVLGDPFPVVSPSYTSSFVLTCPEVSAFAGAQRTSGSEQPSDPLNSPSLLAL
Cneo AK release: Cryptococcus neoformans cell lysis inducers, primary screen, AK release luminescence, single concentration; C. neoformans lysis, adenylate kinase release luminescence, 4 h; normalised: neutral wells 0, clomiphene wells 100; lysis activity, % at 15 µM; 0.2% of 360,000 active;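 active = mean lysis activity across replicates of at least 80%, whatever share of replicates individually reach that level; inactive = mean lysis activity below 80%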
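Assay system: log-phase C. neoformans yeast / Quantity: yeast cell density of 5 × 10^6 cells/mL / Medium: fresh YPD growth medium / Compound: single dose / Timing: static 4 h at 37 °C with compound, 1 h detection / Measured by: adenylate kinase release luminescence / Read-out: lysis from increased AK signal / Benchmarks: Clomiphene as positive lysis control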
PAX8 reporter: inhibitors of PAX8-driven TPO luciferase reporter, primary screen, RMG-I cells, single concentration; SteadyGlo, 24 h; inhibition, % at 12.6 µM; 1.2% of 360,000 active;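 active = mean replicate inhibition at least 60% with every replicate also reaching 60%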;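 also: luciferase light reporting Pax8 driven TPO promoter activity; plate controls were median of neutral control wells for no effect and mitoxantrone controls for full effect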
CDK5 inh: inhibitors of human CDK5/p35 kinase, primary screen, biochemical, single concentration; 0.01% of 330,000 active; AID 488839, 2010; Recombinant CDK5/p35, ADP-Glo luminescence, 60 min; inhibition, % at 10 µM; Cyclin-dependent kinase 5 (Homo sapiens) + Cyclin-dependent kinase 5 activator 1 (Homo …;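 active = highest replicate inhibition of at least 50% and at least 75% of replicates reaching 50%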;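 also: plate controls were DMSO neutral control for no effect and GW8510 at 10 µM for full effect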
GSIS activator: GLuc luminescence reporter in INS-1E cells, primary screen for activators of glucose-dependent secretion of insulin; INS-1E GLuc reporter insulin secretion, 2-3 h; activation, % at 16.6 µM; 0.61% of 370,000 active; AID 743287, 2014;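 active = lowest replicate activation of at least 40%, so every replicate reaches that level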;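 also: 0% = median of neutral control wells and 100% = median of IBMX positive control wells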
HIV Env fusion: inhibitors of HIV-1 Env-driven cell-cell fusion, primary screen, HeLa-JRFL effector, CEM21 target cells, luciferase | 1.1% of 360,000 active | inhibition, % at 12.3 µM;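 active = mean replicate inhibition score of at least 50 and every replicate individually at or above 50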;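 also: 0% = plate neutral controls and 100% = maraviroc near 300 nM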
* = called active by the depositor; / = no result given; ! = not active in a repeat; [ ] = dose if it differs, or a comment. Shown are actives, neighbours in structure and some others; about 2.9% of the full set was active somewhere.

SMILES | dFosB act | Cneo AK release | PAX8 reporter | CDK5 inh | GSIS activator | HIV Env fusion
C[C@H]1CN([C@@H](C)CO)C(=O)c2cc(C#Cc3ccncc3)cnc2O[C@H]1CN(C)S(=O)(=O)c1ccccc1F | / | 39.8 | / | / | -5.0 | 12.6[16.7 µM]
OCC1CCCN(C(=S)Nc2ccc(Nc3ccccc3)cc2)C1 (stereo not given) | -3.1 | -8.0 | -75.6 | -0.9 | -10.8 | -13.8
COc1ccc(NC(=O)Nc2ccc3c(c2)C(=O)N([C@H](C)CO)C[C@H](C)[C@H](CN(C)S(=O)(=O)c2ccccc2)OCCCC[C@@H](C)O3)cc1 | / | -0.7 | -15.2 | / | 13.3 | -10.5[16.7 µM]
Cc1ccc(S(=O)(=O)N(C)C[C@H]2Oc3ccc(NC(=O)Nc4cccc5ccccc45)cc3CC(=O)N([C@@H](C)CO)C[C@@H]2C)cc1 | / | -1.1 | / | / | 8.2 | 28.4[16.7 µM]
CC(C)N1CCc2c(sc(NC(=O)c3cc4cc([N+](=O)[O-])ccc4s3)c2C(N)=O)C1 | 48.2* | 0.8 | 0.6 | 0.7 | 11.2 | 19.8
C[C@@H]1CN([C@H](C)CO)C(=O)Cc2cc(NC(=O)Nc3ccc(C(F)(F)F)cc3)ccc2O[C@@H]1CN(C)Cc1ccc(-c2ccccc2)cc1 | / | -2.0 | 14.8 | / | 7.8 | 6.0[16.7 µM]
CC1=CC(=O)C(C(C)C)=C/C1=N/OS(=O)(=O)c1ccccc1 | -3.4 | -11.0 | 94.3* | -1.2 | / | -204.9
CC(C)c1ccc(N(C(=O)c2ccco2)C(C(=O)NC2CCCC2)c2ccncc2)cc1 (stereo not given) | -8.3 | -0.4 | -56.1 | 3.4 | -13.0 | 61.9*
COc1ccc(NC(=O)C[C@H]2C(=O)N(c3ccc(OC)cc3)C[C@@H]2C)cc1 | / | / | 100.8* | / | 6.4 | 3.8
Cc1cccnc1NC(=O)c1cccc(S(=O)(=O)N2CCCC2)c1 | -1.7 | -0.7 | 10.8 | 0.6 | 8.9 | /
COCCn1c(SCC(=O)NCCc2ccccc2)nc2c([nH]c3ccccc32)c1=O | 1.2 | 0.5 | / | 0.4 | / | /
Cc1ccc(NC2=CC(=O)C(=O)c3ccccc32)c(C)c1 | 3.9 | 1.0 | 26.6 | 2.2 | -43.0 | 57.6*
O=C(C1CCC1)N1CC(=O)N2[C@H](C1)[C@H](c1ccc(C#Cc3cccc(F)c3)cc1)[C@@H]2CO | / | / | 81.3* | / | -31.5 | /
O=C(C[C@H]1C[C@H]2c3cc(NS(=O)(=O)c4ccc(F)cc4)ccc3O[C@H]2[C@H](CO)O1)NCc1ccc(-c2ccccc2)cc1 | / | -33.0 | 83.8* | / | -11.0 | 54.5[16.7 µM]
COc1ccc(CNC(=O)C[C@H]2C[C@@H]3c4cc(NC(=O)C5CCC5)ccc4O[C@@H]3[C@@H](CO)O2)cc1 | / | -0.6 | -11.7 | / | -16.7 | 31.9[16.7 µM]
COCCn1c(C)cc(C2=NNC(=Nc3ccccc3)SC2)c1C | -0.9 | -2.3 | / | 0.2 | / | /
COc1ccc(NC(=O)C2CCCN2S(=O)(=O)c2ccc3c(c2)CC(C)N3C(C)=O)cc1OC (stereo not given) | -10.2 | 9.0 | -0.2 | / | 101.3* | -0.2
Cc1ccc(S(=O)(=O)N(C)C[C@@H]2OCCCC[C@@H](C)Oc3ccc(NS(=O)(=O)c4ccc(Cl)cc4)cc3C(=O)N([C@H](C)CO)C[C@@H]2C)cc1 | / | -0.6 | 6.2 | / | -20.0 | 3.5[16.7 µM]
COCC(=O)N(C)C[C@H]1Oc2cc(-c3ccncc3)ccc2S(=O)(=O)N([C@H](C)CO)C[C@H]1C | / | 0.0 | / | / | 6.6 | -7.2[16.7 µM]
COCC1CCN(Cc2cn(Cc3ccccc3)nc2-c2cc3ccccc3o2)CC1 | -7.5 | / | 9.6 | 1.1 | -14.3 | 13.7
O=C(c1ccc2c(c1)OCO2)N(Cc1ccco1)C1(C(=O)NC2CCCCC2)CCCCC1 | -3.5 | -5.1 | -1.3 | -0.9 | / | 88.5*
COC(=O)N/N=C/c1c(C)nn(-c2cccc(Cl)c2)c1Cl | -1.9 | 8.4 | -18.1 | -2.6 | / | -16.8
CCN(CC)S(=O)(=O)c1ccc(NC(=O)c2ccc(CN3CCOCC3)cc2)cc1 | -6.0 | 0.1 | / | 3.1 | / | 63.8*
Cc1cc(NC(=O)COc2ccc(F)c(Cl)c2)no1 | 3.1 | -1.5 | 0.2 | 0.0 | -4.9 | 64.9*
O=C(C[C@@H]1CC[C@H](NC(=O)C2CC2)[C@H](CO)O1)NC1CCC1 | / | 0.0 | -0.4 | / | 11.7 | 2.5[16.7 µM]
SMILES | dFosB act | Cneo AK release | PAX8 reporter | CDK5 inh | GSIS activator | HIV Env fusion
CO[C@@H]1CN(C)C(=O)c2ccc(NC(=O)C3CCC3)cc2OC[C@H](C)N(C(=O)NC(C)C)C[C@H]1C | / | 0.3 | / | / | 2.6 | 2.3[16.7 µM]
CC1=CC(C)(C)N(C(=O)c2ccccc2)c2ccc(C)cc21 | 3.2 | -0.1 | / | -0.7 | / | 94.2*
Cc1cccc(OCCC(=O)NNC(=O)Cn2nc(C)cc2C)c1 | 1.6 | 0.0 | -12.5 | 0.1 | -13.9 | /
C/C=C/c1ccc([C@H]2[C@@H](CO)N[C@@H]2CNC(=O)C2CCCC2)cc1 | / | / | / | / | -13.2 | /
CO[C@@H]1CN(C)C(=O)c2ccc(NS(=O)(=O)c3ccccc3)cc2OC[C@@H](C)N(Cc2cccnc2)C[C@H]1C | / | -7.2 | 1.6 | / | -22.5 | -40.5[16.7 µM]
C=CCn1c(SCC(=O)N2CCN(c3ccccc3)CC2)nc2c([nH]c3ccccc32)c1=O | -0.3 | -1.9 | 11.6 | -4.0 | 4.5 | -38.5
Cc1nc2ccc(-c3nc4ccc(N)cc4[nH]3)cc2[nH]1 | 4.1 | / | 69.3* | -0.1 | 3.0 | -0.1
O=C(Nc1cccc(F)c1)N1CCCCN2[C@H](CO)[C@@H](c3ccc(C#Cc4ccccc4)cc3)[C@H]2C1 | / | 0.4 | 116.1* | / | -15.2 | /
COc1ccc(OC)c(NC(=O)CCNC(=O)Cn2ccc3ccccc3c2=O)c1 | 3.9 | 2.3 | 11.4 | -6.4 | 10.7 | 44.7
Nc1ncnc2c1ncn2[C@@H]1O[C@H](CO)[C@@H](O)[C@H]1O | 6.9 | 0.2 | -10.1 | 3.3 | / | 31.7
Nc1c(Cl)cc2c(c1Oc1ccccc1)C(=O)c1ccccc1C2=O | -12.3 | 0.1 | / | 10.6 | / | 125.2*
Cc1cc(Cl)ccc1OCC(=O)NNC(=O)C1CSC2(C)CCC(=O)N12 (stereo not given) | -1.3 | -0.3 | / | 0.7 | -2.6 | 71.3*
Brc1ccc(C2Nc3cccc4cccc(c34)N2)s1 | 23.1* | / | 2.6 | 1.6 | 0.2 | -27.6
COc1ccc(CCN2C(=O)CC(Cc3ccccc3)C2=O)cc1OC (stereo not given) | -0.4 | / | 13.9 | -1.1 | 70.2* | 9.4
COc1ccc(NC(=O)Nc2cccc3c2O[C@H](CN(C)C)[C@H](C)CN([C@@H](C)CO)C3=O)cc1 | / | -4.9 | 11.1 | / | 11.3 | /
C[n+]1c2n(c3ccccc31)N=C(c1ccccc1)CS2 | -1.7 | -4.4 | 27.6 | -2.3 | -6.9 | 60.9*!
